Experimental findings from ChEMBL document CHEMBL1126753, “1-Carboranyl-3-(2-methylaziridino)-2-propanol. Synthesis, selective uptake by B-16 melanoma, and selective cytotoxicity toward cancer cells” (J Med Chem, 1993) are described below.

Each structure is given as a SMILES string.

Assay [1] has as its system TIG-1-20. In words: Boron incorporation into TIG-1-20 human fetal lung normal cell line after 24 hours. It is filed as functional. In a few lines: (§1)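 Cells grown to confluence in 150-mm dishes (about 5.0 × 10⁶ cells/dish), then exposed to carrier (1.5 ppm carborane or 200 ppm BPA-HCl) in Eagle-MEM with 10% FCS at 37 °C. Cells were washed thrice in Ca-Mg-free PBS, scraped, digested in HClO₄–H₂O₂ for 1 h at 75 °C, and filtered. Boron was measured by ICP-AES, untreated-dish boron subtracted, and reported as μg/10⁶ cells; two replicates, SD.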

Assay [2] concerns TIG-1-20. In words: Boron incorporation into TIG-1-20 human fetal lung normal cell line after 2 hours. It is filed as functional. An outline of the steps: as §1
Assay [3] concerns B16. The experiment in a line: Boron incorporation into B-16 […] tumor cell after 2 hours. The format is functional. An outline of the steps:
as §1

The subject of the next assay is Tumor cell line. In words: (§2) Inhibition of growth of IMR 32 human tumor cell line. It is filed as functional, cell-based. An outline of the steps: (§3)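 1 × 10⁶ cells per 60-mm dish in Eagle-MEM plus 10% FCS, treated with 1, 2.5, 5, 10, 25, 50 or 100 ppm compound (DMSO vehicle) for 3 days at 37 °C in CO₂. Cells were washed with PBS, trypsinized and counted; the count is a percentage of untreated control, and IC50 is the concentration giving 50% of control cell number.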

The subject of another assay is IMR-32. Described as §2. It is filed as functional, cell-based. In a few lines: as §3
The subject of assay [4] is B16. The experiment in a line: Boron incorporation into B-16 […] tumor cell after 24 hours. The format is functional. An outline of the steps: as §1

For `CC1CN1CC(O)CC1CC1` (stereo not given), the Boron incorporation came out at 0.11 ug/10e6 in the assay with TIG-1-20 [1], 0.14 ug/10e6 with TIG-1-20 [2], 0.25 µg in the assay on B16 [3] and 0.26 ug/10e6 with B16 [4]. Moreover, the results for the IC50 in the assay with Tumor cell line and in the assay with IMR-32 were 0.0000319 M mol/dm 3 and 8.2e-6 ppm g dm**-3, respectively.

With `NC(Cc1ccc(B(O)O)cc1)C(=O)O` (stereo not given), the Boron incorporation in the assay with TIG-1-20 [1] was 0.26 ug/10e6; with TIG-1-20 [2], 0.17 ug/10e6; with B16 [3], 0.22 ug/10e6; with B16 [4], 0.28 ug/10e6.
